# EBI2 block: blocks human EBI2 receptor beta-arrestin signaling; P32249; AID 651636; hit rate 0.81% among 360,000; EBI2 beta-arrestin recruitment, luminescence, 7a,25-OHC stimulated; inhibition, % at 5 µM; in the data active = inhibition above about 38%;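 also: enzyme fragment complementation signal reports receptor beta-arrestin coupling in cells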
# CXCR6 inh: inhibitors of human CXCR6 receptor; O00574; CHO-K1 PathHunter CXCR6 beta-arrestin, luminescence; inhibition, % at 20 µM; hit rate 0.36% among 360,000; in the data active = inhibition above about 34%, passing the limit was not always enough;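 also: antagonist mode with CXCL16 agonist at 10 nM final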
# Target sequence (O00574 whole entry, looked up): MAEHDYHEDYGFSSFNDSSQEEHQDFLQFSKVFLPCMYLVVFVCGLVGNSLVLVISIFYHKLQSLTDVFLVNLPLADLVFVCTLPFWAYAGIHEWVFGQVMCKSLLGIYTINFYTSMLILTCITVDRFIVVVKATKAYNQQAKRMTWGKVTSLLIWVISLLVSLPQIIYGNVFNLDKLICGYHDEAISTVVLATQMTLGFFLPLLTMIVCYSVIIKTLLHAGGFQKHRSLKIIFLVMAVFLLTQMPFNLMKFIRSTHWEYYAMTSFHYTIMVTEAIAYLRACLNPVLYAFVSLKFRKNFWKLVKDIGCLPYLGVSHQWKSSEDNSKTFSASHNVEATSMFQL
# CCR6 antag: antagonists of human CCR6 receptor. CHO-K1 CCR6 PathHunter beta-arrestin, luminescence, CCL20-stimulated. inhibition, % at 20 µM. hit rate 0.49% among 340,000;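 active = compounds whose inhibition of the agonist-driven luminescence signal at 20 µM reaches about 50%, limit read from the data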;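 also: cells stimulated with CCL20 at 14 nM final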
# APJ agonist: agonists of human APJ apelin receptor. P35414. CHO-K1 APJ PathHunter beta-arrestin, luminescence; 0% DMSO wells, 100% apelin. activation, % at 20 µM. hit rate 0.11% among 330,000;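 active = activation more than six SD over the plate average, tested at 20 µM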
#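 Assay system: CHO-K1 APJ beta-arrestin complementation cell line / Compound: single test compound dose, 20 µM final, 1% DMSO / Times: overnight seeding, 90 min compound at 25 °C, 1 h detection / Technique: beta-gal luminescence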
# APJ antag: antagonists of human APJ apelin receptor; inhibition, % at 20 µM; hit rate 0.32% among 330,000; P35414; CHO-K1 APJ beta-arrestin complementation, luminescence;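 active = inhibition above about 40% at 20 µM, limit read from the data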;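 also: cells challenged with 10 nM apelin-13 agonist together with compound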
# EBI2 conf: confirmation of human EBI2 receptor antagonists; inhibition, % at 5 µM; EBI2 beta-arrestin luminescence, 7a,25-OHC antagonism; shares compounds with EBI2 block; hit rate 29% among 2,400;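 active = inhibition of at least 50%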
# EBI2 agonist: counter-screen for EBI2 antagonists: EBI2 agonist activity | 2,400 tested, under 10 active | activation, % at 5 µM | AID 652000 | shares compounds with EBI2 block | EBI2-expressing cells, agonist mode, luminescence, 60 min; 0% vehicle, 100% 7α,25-dihydroxycholesterol control;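 active = activation of at least 50%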
# bGal cs: inhibits E. coli beta-galactosidase, counter-screen for EBI2 antagonists; hit rate 1% among 2,400; inhibition, % at 5 µM; shares compounds with EBI2 block; purified beta-galactosidase, luminescent Galacton Star, 15 min;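 active = replicate-average signal at least 3 plate SD below neutral wells, shown as high inhibition, flagging enzyme-inhibiting false positives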;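 also: higher means stronger loss of beta-gal luminescence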
# Hits are given with their value; i = inactive; nt = no result shown; ! = not active in a repeat. An excerpt weighted towards active compounds, which were near 1.5% of everything screened.
SMILES,EBI2 block,CXCR6 inh,CCR6 antag,APJ agonist,APJ antag,EBI2 conf,EBI2 agonist,bGal cs
CCN1CCN(S(=O)(=O)c2ccc(Cl)c(C(=O)N(C)C(c3ccccc3)c3ccccc3)c2)CC1,i,i,i,i,i,nt,nt,nt
COc1cccc(NC(=O)Cn2c3ccc(F)cc3c3nc4n(c(=O)c32)CCCS4)c1,92,i,i,i,i,72,i,i
O=C1c2ccccc2C(=O)N1CCc1ccccn1,i,i,i,i,i,nt,nt,nt
CCOc1ccc(N2CSC(=S)N(c3ccc(OCC)cc3)C2)cc1,62,i,i,i,i,i,i,i
Cn1c2ccccc2c2c(C(=O)N3CCN(c4ccccc4)CC3)cn(C3CCCC3)c(=O)c21,i,i,i,i,i,nt,nt,nt
COCC(C)n1c(-c2ccc3c(c2)NC(=O)CO3)csc1=Nc1ccc(OC(F)F)cc1 (stereo not drawn),58,i,62!,i,i,58!,i,i
COc1ccc(N(CC(=O)NCCSCc2ccc(C)cc2)S(=O)(=O)c2ccccc2)cc1,73.0,i,i,i,i,i,i,i
Cc1cc(Cl)ccc1Oc1ncnc2oc(-c3ccccc3)cc12,53,i,i,i,i,i,i,i
Cc1ccccc1-c1nnc(-c2ccc(Br)cc2)o1,i,i,i,i,i,nt,nt,nt
Cc1ccc(OCc2nnnn2-c2ccccc2)cc1,51,i,i,i,i,i,i,i
CCOC(=O)c1ccc(NC(=S)N2CCSC2c2ccc(Cl)cc2)cc1 (stereo not drawn),i,i,i,nt,nt,nt,nt,nt
O=C(/C=C/c1cccc([N+](=O)[O-])c1)N1CCN(Cc2ccc3c(c2)OCO3)CC1,50,i,i,i,i,i,i,i
CCC(c1nnnn1Cc1ccccc1)N1CCN(C/C=C/c2ccccc2)CC1 (stereo not drawn),i,i,nt,nt,nt,nt,nt,nt
CC(C)C(NC(=O)c1ccccc1)C(=O)N1CCN(C/C=C/c2ccccc2)CC1 (stereo not drawn),i,i,i,i,i,nt,nt,nt
COc1ccc2c(C)c(Cl)c(=O)oc2c1,i,i,i,i,i,nt,nt,nt
O=C1COc2ccc(-c3csc(=Nc4ccc(OC(F)F)cc4)n3CC3CCCO3)cc2N1 (stereo not drawn),70,i,72,i,i,55,i,i
CN(N=Nc1ccccc1C(=O)O)C1CCCCC1,i,i,nt,nt,nt,nt,nt,nt
CCC(=O)Nn1c(C)nnc1C,i,i,i,i,i,nt,nt,nt
O=C(NCCc1c[nH]c2ccccc12)C(=O)NCC(c1ccco1)N1CCN(c2ccc(F)cc2)CC1 (stereo not drawn),41,i,i,i,i,i,i,i
Cc1ccc2nc(-c3ccncc3)cc(C(=O)Nc3ccc(F)cc3C)c2c1,51,i,i,i,i,64,i,i
COc1cc(C#Cc2c(-c3cncn3C)n(C)c3ccc(-c4cc(OC)c(OC)c(OC)c4)cc23)cc(OC)c1,49.6,i,i,i,i,i,i,i
Cc1cc(Cl)c2oc(C(=O)N3CCOCC3)c(C)c2c1,i,i,nt,nt,nt,nt,nt,nt
C=CCn1c(SCc2ccc(C(=O)Nc3ccccc3)cc2)nnc1-c1ccccc1,49,i,i,i,i,i,i,i
Cc1ccc(S(=O)(=O)N2CCN(C(=O)CCOc3ccccc3C)CC2)cc1C,48,i,i,i,i,i,i,i
CN(C)c1ccnc2sc3c(NCC(O)CO)ncnc3c12 (stereo not drawn),i,i,i,i,i,nt,nt,nt
O=C(/C=C/c1ccccc1)NCCSCc1ccc(Cl)cc1,52,i,i,i,i,i,i,i
CCN(Cc1ccccc1)c1ccccc1,i,i,i,nt,nt,nt,nt,nt
O=C(NC1CCCCC1)c1ccc(S(=O)(=O)N2CCOCC2)cc1,i,i,i,i,i,nt,nt,nt
